Assay outcomes deposited in PubChem by The Scripps Research Institute Molecular Screening Center.
In the library only some 4% were active in any assay of this set; here they are far more common.
CHO parental Ca = ATP-evoked calcium signal inhibitors, parental CHO, primary screen, counter-screen for OX1R antagonist project, cell-based, fluorescence, Fluo-8 calcium dye | parental CHO-K1, ATP-induced calcium, Fluo-8 fluorescence | AID 463079, 2010 | hit rate 0.63% among 330,000 | inhibition, % at 5.6 µM;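 active = inhibition above that plate's mean sample inhibition plus 3 SD, cut at about 26% in these data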;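 note: 0% = ATP-challenged DMSO wells and 100% = DMSO wells without ATP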
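Material: parental CHO cells / Compound: single nominal dose of 5.6 µM per compound / Signal: Fluo-8 fluorescence / Replicates: singlicate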
TAAR1 ag = human TAAR1 agonists, primary screen, Fluo-8 calcium fluorescence, CHO RD-HGA16 cells; Trace amine-associated receptor 1 (Homo sapiens), Q96RJ0; vehicle wells 0%, saturating PEA agonist 100%; activation, % at 3 µM; hit rate 0.99% among 360,000;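 active = activation above the mean activation of all test compounds in the run plus 3 SD, cut at about 38% in these data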
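Signal – calcium-sensitive Fluo-8 signal, excitation 470-495, emission 515-575 nm · System – RD-HGA16 (CHO) cells co-expressing Gα16 and hTAAR1 · Incubation – 17-24 h seeding, 75 min 37 °C dye, 30 min RT · Compound dosing – 3 µM single concentration · Repeats – no replicates (n 1)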
OX1R antag-1 = antagonists of human orexin 1 receptor (OX1R). Orexin/Hypocretin receptor type 1 (Homo sapiens), O43613. OX1R-expressing cells, FRET antagonist read-out. inhibition, % at 6.6 µM. hit rate 1.8% among 330,000. AID 485270, 2010; in the data active = inhibition mostly above about 38%, no sharp cut-off; inactive = mostly below about 40%;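 note: 0% = agonist challenge alone and 100% = reference antagonist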
Target sequence (O43613 whole entry, looked up): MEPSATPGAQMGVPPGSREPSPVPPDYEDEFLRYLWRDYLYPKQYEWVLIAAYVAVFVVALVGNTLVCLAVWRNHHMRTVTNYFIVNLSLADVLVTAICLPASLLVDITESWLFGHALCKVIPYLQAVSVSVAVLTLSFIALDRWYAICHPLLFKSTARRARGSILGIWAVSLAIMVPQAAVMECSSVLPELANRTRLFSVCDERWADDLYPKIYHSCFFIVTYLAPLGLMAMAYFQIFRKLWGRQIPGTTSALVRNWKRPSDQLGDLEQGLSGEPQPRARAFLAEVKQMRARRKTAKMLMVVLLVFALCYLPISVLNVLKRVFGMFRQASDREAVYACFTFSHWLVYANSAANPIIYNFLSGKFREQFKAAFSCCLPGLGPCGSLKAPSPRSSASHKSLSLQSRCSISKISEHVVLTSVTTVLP
TAAR1 antagonist = human TAAR1 antagonists, primary screen, Fluo-8 calcium fluorescence, CHO RD-HGA16 cells | antagonist | AID 624466, 2012 | hit rate 1.5% among 360,000 | inhibition, % at 3 µM;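 active = inhibition above a per-plate cutoff, the mean inhibition of test compounds on that plate plus 3 SD, cut at about 49% in these data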;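 note: 0% = DMSO plus EC80 beta-PEA response and 100% = DMSO alone without agonist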
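Material: CHO RD-HGA16 cells bearing hTAAR1; compound dosing: one-point dosing, 3 µM nominal final; schedule: dye loading 75 min at 37 °C, then 30 min room temperature; measured by: calcium fluorescence with Fluo-8; control set: vehicle and agonist controls; replication: n of 1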
OX1R antag-2 = OX1R (HCRTR1) antagonists, primary screen, fluorescence, CHO/OX1R cells, Fluo-8 calcium, orexin A; Orexin/Hypocretin receptor type 1 (Homo sapiens), O43613; hit rate 0.43% among 330,000; inhibition, % at 5 µM; Fluo-8 calcium fluorescence;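 active = inhibition above its plate's threshold, mean inhibition of all tested compounds on the plate plus 3 SD, cut at about 37% in these data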;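 note: 0% = orexin A challenge wells and 100% = SB-334867-A antagonist wells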
TAAR1 ag confirm = human TAAR1 agonists, retest of hits, confirmation, Fluo-8 calcium fluorescence, CHO RD-HGA16 cells | shares compounds with TAAR1 ag | scaled: DMSO 0%, maximal phenethylamine 100% | activation, % at 3 µM | hit rate 82% among 2,400 | AID 651783, 2012;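 active = activation above a cutoff set at the run's mean compound activation plus 3 SD, cut at about 39% in these data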
Ga16 nonsel ag = nonselective calcium mobilization agonists, CHO-Ga16 cells, counter-screen for hTAAR1 agonist project, cell-based, fluorescence, CHO-Ga16 parental line | Fluo-8 calcium fluorescence; normalized to maximal ATP response, DMSO zero | hit rate 50% among 2,400 | shares compounds with TAAR1 ag | activation, % at 3 µM;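 active = activation above the run cutoff, the mean activation over all tested wells plus 3 SD, cut at about 12% in these data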;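 note: 0% = DMSO wells and 100% = maximal ATP response on the peak over basal ratio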
TAAR1 desens = TAAR1 desensitization by agonist hits, confirmation, counter-screen for TAAR1 agonist project, cell-based, fluorescence, tachyphylaxis; shares compounds with TAAR1 ag; CHO RD-HGA16 hTAAR1, Fluo-8 calcium, beta-PEA response inhibition; inhibition, % at 3 µM; hit rate 46% among 2,400;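 active = inhibition above the run cutoff, the mean inhibition of all test compounds plus 3 SD, cut at about 49% in these data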;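 note: beta-PEA stimulus applied at its EC80; loss of beta-PEA calcium signal after compound pretreatment read as receptor desensitization; 0% = DMSO with beta-PEA at EC80 and 100% = DMSO alone without agonist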
Ga16 nonsel ant = inhibition of ATP-evoked calcium response in CHO-Ga16 cells, counter-screen for TAAR1 agonist project, cell-based, fluorescence; CHO-Ga16 ATP-induced calcium, Fluo-8 fluorescence; shares compounds with TAAR1 ag; hit rate 39% among 2,400; AID 651952, 2012; inhibition, % at 3 µM;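 active = inhibition above the plate's mean compound inhibition plus 3 SD, computed per plate, cut at about 22% in these data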;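 note: 0% = EC80 ATP with DMSO and 100% = DMSO wells without ATP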
An asterisk follows results filed as active; . = no result given.

SMILES	CHO parental Ca	TAAR1 ag	OX1R antag-1	TAAR1 antagonist	OX1R antag-2	TAAR1 ag confirm	Ga16 nonsel ag	TAAR1 desens	Ga16 nonsel ant
CCCNS(=O)(=O)c1ccc(Oc2ncc(C(F)(F)F)cc2Cl)cc1	-14.2	53.2*	12.0	39.0	-10.8	39.6*	22.8*	29.4	17.1
O=C(CSc1nc2scc(-c3ccccc3)c2c(=O)[nH]1)NCCc1ccccc1	-2.4	63.9*	10.0	23.3	-9.1	64.2*	8.5	33.0	14.8
O=C(CSc1ccc(-c2ccc(F)cc2)nn1)N1CCOCC1	16.1	11.8	7.6	-13.9	-2.3	.	.	.	.
CC(Cc1ccccc1)N/C=C1\CC(=O)NC1=O (stereo not given)	-8.6	74.1*	15.9	52.6*	-4.0	71.7*	-0.5	22.8	6.5
c1ccc(CCN=C2CCCc3c2[nH]c2ccccc32)cc1	-6.9	95.1*	-0.7	95.8*	-4.1	98.7*	-0.3	101.4*	9.3
O=C(CNS(=O)(=O)c1ccc(F)c(Cl)c1)NCCc1ccccc1	-16.7	45.4*	8.1	-26.4	-24.6	64.6*	8.1	13.3	-1.2
Cc1ccc(C)c(Nc2c([N+](=O)[O-])ccc3nonc23)c1	-14.2	71.5*	-4.4	-3.9	-42.0	66.3*	39.7*	-8.4	-12.2
COc1ccc(N(C)S(=O)(=O)c2cccc(C(=O)Nc3ccc4c(c3)OCCO4)c2)cc1	-2.5	3.7	38.7	35.9	-13.5	.	.	.	.
COc1cccc(NC(=O)Nc2cccn(Cc3ccccc3)c2=O)c1	-18.6	3.0	25.6	1.4	-19.5	.	.	.	.
c1ccc(C[C@H]2CNCCN2CCCCC2CCCCC2)cc1	-2.3	52.8*	27.9	21.2	-15.8	54.5*	22.1*	46.2	28.8*
O=c1[nH]c(-c2ccc(Cl)cc2)nc(=S)[nH]1	-3.3	6.3	7.3	-6.2	-5.2	.	.	.	.
COc1cc2c(c(OC)c1OC)[C@@]1(c3ccccc3)CCCC[C@H]1[C@@H]2NC(=O)C(F)(F)F	.	10.5	.	-42.2	.	.	.	.	.
CC(=O)N[C@H]1[C@H]([C@H](O)[C@H](O)CO)O[C@](O)(C(=O)O)C[C@@H]1O	.	0.1	.	0.3	.	.	.	.	.
CN(C)S(=O)(=O)c1ccc(N2CCCC2)c(C(=O)Nc2nc(-c3cc(F)ccc3F)cs2)c1	-10.9	0.4	-5.7	-6.3	-19.4	.	.	.	.
CCOCCCNC(=O)Cn1cnc2sc(C)c(S(=O)(=O)N3CCN(c4ncccn4)CC3)c2c1=O	-1.2	8.0	18.8	-4.4	-22.6	.	.	.	.
c1ccc2c3c([nH]c2c1)CCNC3	8.2	82.5*	6.3	81.5*	5.2	103.1*	-0.1	92.8*	2.5
CCOC(=O)C1(Cc2ccccc2)CCCCCC1=O (stereo not given)	.	0.1	.	-15.9	.	.	.	.	.
CN(C)CCSc1nnc2[nH]c3ccccc3c2n1	-8.2	43.5*	53.5	5.7	1.5	83.1*	0.1	41.1	-1.6
O=C(NCN1CCc2ccccc2C1)c1cnccn1	-3.9	95.3*	1.7	56.6*	0.2	87.6*	-0.2	65.3*	8.0
CC(=NCCc1ccccc1)C1=C(O)COC1=O	-15.4	82.8*	11.7	30.8	-11.2	77.8*	2.5	46.3	9.6
